Key:
HaCaT = assay: Cytotoxicity against human HaCaT cells assessed as reduction in cell viability after 48 hrs by MTT assay; type: cell-based
Outline: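 HaCaT keratinocytes were exposed for 48 h at 37 °C under 5% CO2 to test agents dissolved in medium. Nine twofold serial dilutions ran from 500 down to 1.95. Cells were then rinsed with PBS (pH 7.4) and given MTT at 0.5 mg/mL in PBS for 10 min in the dark, then read at 595 nm. Survival is a percentage of control wells, averaged over 12 replicates. EC50 came from non-linear regression of dose-response curves.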

[1] = Prodrug activation in human PT37 cells assessed as intracellular cysteamine-CMQT formation at 20 uM incubated for 2 to 24 hrs by HPLC analysis; type: cell-based; conditions: pt37, 20 µM
Outline: (§1)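 PT37 normal human proximal tubule cells were grown in DMEM/F12 with 2 mM L-glutamine, penicillin-streptomycin and 10% heat-inactivated FCS at 37 °C under 5% CO2. Confluent monolayers got […] test agent in medium at 37 °C for 0, 2, 6, 16 or 24 h. Cells were trypsin-harvested, lysed and centrifuged. Pellet protein was measured by Bradford against BSA standards. Supernatant thiols were reduced with NaBH4, derivatised with CMQT and analysed by HPLC with UV and fluorescence detection. Results are nmol/mg protein, n=3.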

physchem = conditions: octanol/water, pH 2
[2] = Lipophilicity, log D of compound at pH 7.4; conditions: buffer
Serum = assay: Prodrug activation in fetal bovine serum containing medium assessed as cysteamine formation after 24 hrs by LC-MS analysis; design: species or system Bos taurus; conditions: cattle
Outline: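 Prodrug was incubated in medium containing fetal bovine serum for up to 24 h. Hydrolysis and cysteamine release were monitored by LC-MS.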

[3] = Dissociation constant, pKa of compound at pH 2 to 12 at 1 to 2 mg by potentiometric titration method; type: physicochemical
Outline: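 Accurately weighed sample loaded into an automated Sirius T3 for pH-metric analysis, using automated acid-base titration. The pKa was computed from the titration data. The value is the mean of 3 titrations.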

[4] = Drug metabolism in water assessed as oxidation of cysteamine by measuring cysteamine-CMQT level at pH 4.66 at 0.01 M after 1 hr by HPLC-UV method; type: physicochemical; conditions: buffer, pH 4.66, 1 h
[5] = Drug metabolism in water assessed as oxidation of cysteamine by measuring cysteamine-CMQT level at pH 4.66 at 0.01 M after 3 hrs by HPLC-UV method; type: physicochemical; conditions: buffer, pH 4.66, 3 h
[6] = Prodrug activation in human PT37 cells assessed as intracellular cysteamine-CMQT formation per mg protein at 20 uM after 24 hrs by HPLC analysis; type: cell-based; conditions: pt37, 24 h; outline: as §1
[7] = Prodrug activation in human PT37 cells assessed as intracellular cysteamine-CMQT formation at 20 uM after 2 hrs by HPLC analysis; type: cell-based; conditions: pt37, 2 h; outline: as §1
[8] = Prodrug activation in human PT37 cells assessed as intracellular cysteamine-CMQT formation per mg protein at 20 uM after 6 hrs by HPLC analysis; type: cell-based; conditions: pt37, 6 h; outline: as §1

| Structure (SMILES) | EC50 (HaCaT; Homo sapiens, HaCaT, 48 h) [µM] | Drug metabolism [1] | logP (physchem) | logD [2] | pKa [3] | further results |
| --- | --- | --- | --- | --- | --- | --- |
| CCCOC(=O)[C@@H](N)CCC(=O)NCCSC(=O)C(C)(C)C | 152 |  |  |  |  |  |
| CCOC(=O)[C@@H](N)CCC(=O)NCCSC(C)=O.Cl | 1730 | metabolite_detected | 0.11 | -1.44 | 8.94 | Drug metabolism (Serum): metabolite_notdetected |
| CCOC(=O)[C@@H](N)CCC(=O)NCCSC(=O)c1ccccc1.Cl | 331 | metabolite_detected | 1.09 | -0.37 | 8.85 |  |
| CCCCOC(=O)[C@@H](N)CCC(=O)NCCSC(C)=O.Cl | 563 | metabolite_detected | 0.43 | -0.88 | 8.69 |  |
| CCCOC(=O)[C@@H](N)CCC(=O)NCCSC(=O)c1ccccc1 | 75 |  |  |  |  |  |
| CCOC(=O)[C@@H](N)CCC(=O)NCCSC(=O)C(C)(C)C.Cl | 228 | metabolite_detected | 1.22 | -0.29 | 8.9 |  |
| Cl.NCCS [CYSTEAMINE HYDROCHLORIDE] |  |  |  |  | 8.15 | Drug metabolism [4]: 50%; Drug metabolism [5]: metabolite_notdetected; Drug metabolism [6]: 0.22 nmol/mg; Drug metabolism [7]: metabolite_detected; Drug metabolism [8]: 0.84 nmol/mg; EC50 (HaCaT; hacat): 309 µM |
| Cl.Cl.NCCS |  | metabolite_notdetected |  |  |  |  |
| CCCCOC(=O)[C@@H](N)CCC(=O)NCCSC(=O)C(C)(C)C | 102 |  |  |  |  |  |
| CCCCOC(=O)[C@@H](N)CCC(=O)NCCSC(=O)c1ccccc1 | 97 |  |  |  |  |  |
| CCCOC(=O)[C@@H](N)CCC(=O)NCCSC(C)=O.Cl | 548 | metabolite_detected | 0.21 | -1.21 | 8.8 |  |
| N[C@@H](CCC(=O)NCCS)C(=O)O |  |  |  |  |  | Drug metabolism (Serum): metabolite_notdetected |
